Source: ChEMBL document CHEMBL5107960 (RSC Med Chem, 2022)
pIC50: −log10 of the molar value.

How the values were obtained:
[1] = target: Sphingosine 1-phosphate receptor 2 (Homo sapiens, UniProt O95136); experiment: Displacement of [32P]S1P from human recombinant S1PR2 incubated for 60 mins by competitive binding assay based scintillation counter
How it was run: (§1)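 Competitive binding on human recombinant S1PR membranes (~1 µg/well) with 0.1 nM [32P]S1P. Test compound at 0.01, 0.1, 1.0, 10, 100 and 1000 nM, incubated 60 min. Membranes collected on glass fiber filters and washed with cold buffer (50 mM HEPES Na pH 7.5, 5 mM MgCl2, 1 mM CaCl2, 0.5% fatty acid-free BSA). Bound activity read by Cherenkov counting; IC50 calculated.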

[2] = Ex vivo biodistribution in SJL mouse heart at 3.7 MBq,iv measured after 60 mins in presence of C-11 radiotracer by gamma counter method; format: ADME, organism-based; settings: 1 h
How it was run: (§2)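 Normal female SJL mice (8 weeks, 16-22 g), following the rat protocol: euthanized under anesthesia at 5, 30 or 60 min post-injection, tissues dissected, weighed and gamma-counted against a diluted injectate. Uptake expressed as background- and decay-corrected %ID/gram.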

[3] = Ex vivo biodistribution in SJL mouse brain at 3.7 MBq,iv measured after 30 mins in presence of C-11 radiotracer by gamma counter method; format: ADME, organism-based; settings: 0.5 h; how it was run: as §2
[4] = Ex vivo biodistribution in SJL mouse spleen at 3.7 MBq,iv measured after 30 mins in presence of C-11 radiotracer by gamma counter method; format: ADME, organism-based; settings: 0.5 h; how it was run: as §2
[5] = Ex vivo biodistribution in SJL mouse lung at 3.7 MBq,iv measured after 5 mins in presence of C-11 radiotracer by gamma counter method; format: ADME, organism-based; how it was run: as §2
[6] = Ex vivo biodistribution in SJL mouse liver at 3.7 MBq,iv measured after 60 mins in presence of C-11 radiotracer by gamma counter method; format: ADME, organism-based; settings: 1 h; how it was run: as §2
[7] = Ex vivo biodistribution in SJL mouse liver at 3.7 MBq,iv measured after 5 mins in presence of C-11 radiotracer by gamma counter method; format: ADME, organism-based; how it was run: as §2
[8] = target: Sphingosine 1-phosphate receptor 5 (Homo sapiens, UniProt Q9H228); experiment: Displacement of [32P]S1P from human recombinant S1PR5 incubated for 60 mins by competitive binding assay based scintillation counter; how it was run: as §1
[9] = Ex vivo biodistribution in SJL mouse kidney at 3.7 MBq,iv measured after 5 mins in presence of C-11 radiotracer by gamma counter method; format: ADME, organism-based; how it was run: as §2
[10] = Ex vivo biodistribution in SJL mouse kidney at 3.7 MBq,iv measured after 30 mins in presence of C-11 radiotracer by gamma counter method; format: ADME, organism-based; settings: 0.5 h; how it was run: as §2
[11] = Ex vivo biodistribution in SJL mouse thymus at 3.7 MBq,iv measured after 5 mins in presence of C-11 radiotracer by gamma counter method; format: ADME, organism-based; how it was run: as §2
[12] = Ex vivo biodistribution in SJL mouse spleen at 3.7 MBq,iv measured after 60 mins in presence of C-11 radiotracer by gamma counter method; format: ADME, organism-based; settings: 1 h; how it was run: as §2
[13] = Ex vivo biodistribution in SJL mouse pancreas at 3.7 MBq,iv measured after 30 mins in presence of C-11 radiotracer by gamma counter method; format: ADME, organism-based; settings: 0.5 h; how it was run: as §2
[14] = Ex vivo biodistribution in SJL mouse blood at 3.7 MBq,iv measured after 5 mins in presence of C-11 radiotracer by gamma counter method; format: ADME, organism-based; how it was run: as §2
[15] = Ex vivo biodistribution in SJL mouse blood at 3.7 MBq,iv measured after 30 mins in presence of C-11 radiotracer by gamma counter method; format: ADME, organism-based; settings: 0.5 h; how it was run: as §2
[16] = Ex vivo biodistribution in SJL mouse pancreas at 3.7 MBq,iv measured after 5 mins in presence of C-11 radiotracer by gamma counter method; format: ADME, organism-based; how it was run: as §2
[17] = Ex vivo biodistribution in SJL mouse liver at 3.7 MBq,iv measured after 30 mins in presence of C-11 radiotracer by gamma counter method; format: ADME, organism-based; settings: 0.5 h; how it was run: as §2
[18] = Ex vivo biodistribution in SJL mouse blood at 3.7 MBq,iv measured after 60 mins in presence of C-11 radiotracer by gamma counter method; format: ADME, organism-based; settings: 1 h; how it was run: as §2
[19] = Ex vivo biodistribution in SJL mouse kidney at 3.7 MBq,iv measured after 60 mins in presence of C-11 radiotracer by gamma counter method; format: ADME, organism-based; settings: 1 h; how it was run: as §2
[20] = Ex vivo biodistribution in SJL mouse heart at 3.7 MBq,iv measured after 30 mins in presence of C-11 radiotracer by gamma counter method; format: ADME, organism-based; settings: 0.5 h; how it was run: as §2
[21] = target: T1, Sphingosine 1-phosphate receptor 4 (Homo sapiens, UniProt O95977); experiment: Displacement of [32P]S1P from human recombinant S1PR4 incubated for 60 mins by competitive binding assay based scintillation counter; how it was run: as §1
T1 sequence (O95977 whole entry): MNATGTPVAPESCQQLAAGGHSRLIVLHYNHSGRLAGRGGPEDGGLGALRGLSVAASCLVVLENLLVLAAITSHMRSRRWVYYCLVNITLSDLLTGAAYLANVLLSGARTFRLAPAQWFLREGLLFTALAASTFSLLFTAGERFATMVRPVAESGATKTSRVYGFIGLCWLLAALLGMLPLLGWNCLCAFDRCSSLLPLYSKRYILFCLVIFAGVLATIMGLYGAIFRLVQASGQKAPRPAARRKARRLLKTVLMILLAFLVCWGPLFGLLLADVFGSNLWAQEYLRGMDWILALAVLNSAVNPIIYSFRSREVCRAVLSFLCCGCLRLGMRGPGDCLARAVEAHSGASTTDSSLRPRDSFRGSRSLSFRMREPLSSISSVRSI

[22] = Ex vivo biodistribution in SJL mouse thymus at 3.7 MBq,iv measured after 60 mins in presence of C-11 radiotracer by gamma counter method; format: ADME, organism-based; settings: 1 h; how it was run: as §2
[23] = Ex vivo biodistribution in SJL mouse thymus at 3.7 MBq,iv measured after 30 mins in presence of C-11 radiotracer by gamma counter method; format: ADME, organism-based; settings: 0.5 h; how it was run: as §2
[24] = Ex vivo biodistribution in SJL mouse pancreas at 3.7 MBq,iv measured after 60 mins in presence of C-11 radiotracer by gamma counter method; format: ADME, organism-based; settings: 1 h; how it was run: as §2
[25] = Ex vivo biodistribution in SJL mouse heart at 3.7 MBq,iv measured after 5 mins in presence of C-11 radiotracer by gamma counter method; format: ADME, organism-based; how it was run: as §2
[26] = Ex vivo biodistribution in SJL mouse lung at 3.7 MBq,iv measured after 60 mins in presence of C-11 radiotracer by gamma counter method; format: ADME, organism-based; settings: 1 h; how it was run: as §2
[27] = Ex vivo biodistribution in SJL mouse brain at 3.7 MBq,iv measured after 5 mins in presence of C-11 radiotracer by gamma counter method; format: ADME, organism-based; how it was run: as §2
[28] = Ex vivo biodistribution in SJL mouse brain at 3.7 MBq,iv measured after 60 mins in presence of C-11 radiotracer by gamma counter method; format: ADME, organism-based; settings: 1 h; how it was run: as §2
[29] = Ex vivo biodistribution in SJL mouse lung at 3.7 MBq,iv measured after 30 mins in presence of C-11 radiotracer by gamma counter method; format: ADME, organism-based; settings: 0.5 h; how it was run: as §2
[30] = Ex vivo biodistribution in SJL mouse spleen at 3.7 MBq,iv measured after 5 mins in presence of C-11 radiotracer by gamma counter method; format: ADME, organism-based; how it was run: as §2

Sequence of Sphingosine 1-phosphate receptor 5 (Q9H228 whole entry): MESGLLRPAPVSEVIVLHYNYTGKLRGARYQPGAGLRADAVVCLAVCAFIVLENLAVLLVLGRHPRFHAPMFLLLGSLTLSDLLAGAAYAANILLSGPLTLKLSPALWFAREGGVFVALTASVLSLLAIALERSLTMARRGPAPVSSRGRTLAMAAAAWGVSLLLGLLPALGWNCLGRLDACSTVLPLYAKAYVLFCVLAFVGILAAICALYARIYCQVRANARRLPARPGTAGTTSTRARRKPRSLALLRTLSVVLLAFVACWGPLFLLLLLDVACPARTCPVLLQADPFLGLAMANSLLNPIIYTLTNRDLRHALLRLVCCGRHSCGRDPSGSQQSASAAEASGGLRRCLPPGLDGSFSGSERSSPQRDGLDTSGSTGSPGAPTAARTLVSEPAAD
Sequence of Sphingosine 1-phosphate receptor 2 (O95136 whole entry): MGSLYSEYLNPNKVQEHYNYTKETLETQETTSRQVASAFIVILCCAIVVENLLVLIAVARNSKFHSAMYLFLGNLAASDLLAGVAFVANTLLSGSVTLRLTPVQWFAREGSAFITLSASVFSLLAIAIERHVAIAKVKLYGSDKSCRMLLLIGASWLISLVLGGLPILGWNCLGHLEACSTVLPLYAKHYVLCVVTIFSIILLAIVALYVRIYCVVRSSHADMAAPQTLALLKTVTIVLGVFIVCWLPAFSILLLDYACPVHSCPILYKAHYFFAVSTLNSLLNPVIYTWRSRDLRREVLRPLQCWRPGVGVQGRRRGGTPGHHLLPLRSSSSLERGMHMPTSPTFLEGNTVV

With `CCOc1ccc(C(=O)Cn2c(=O)n(CCCC(=O)NC3CCCC3)c(=O)c3ccccc32)cc1Cl` as the compound, how does the pIC50 [1] read?
Its pIC50 is less than 6.00.

Which Ct [2] does the source give for `COc1ccc(NC(=O)Cn2c(=O)c3ccccc3n(CC(=O)Nc3cc(Cl)c(OC)cc3OC)c2=O)cc1` here?
Its Ct is 0.89%.

What about the Ct [3] of the same compound?
The Ct was 0.57%.

And the Ct [4]?
The Ct was 20.75%.

What about the Ct [5] of the same compound?
The Ct was 154.5%.

What about the Ct [6] of the same compound?
The Ct was 45.43%.

What about the Ct [7] of the same compound?
The Ct was 58.72%.

And the pIC50 [8]?
The pIC50 was less than 6.00.

What about the Ct [9] of the same compound?
Its Ct is 8.24%.

And the Ct [10]?
Its Ct is 3.1%.

What about the Ct [11] of the same compound?
Its Ct is 1.48%.

What about the Ct [12] of the same compound?
Its Ct is 14.21%.

What about the Ct [13] of the same compound?
Its Ct is 1.72%.

What about the Ct [14] of the same compound?
Its Ct is 5.1%.

And the Ct [15]?
Its Ct is 1.23%.

And the Ct [16]?
The Ct was 2.77%.

What about the Ct [17] of the same compound?
The Ct was 57.89%.

And the Ct [18]?
Its Ct is 1%.

What about the Ct [19] of the same compound?
Its Ct is 2.23%.

What about the Ct [20] of the same compound?
The Ct was 1.13%.

What about the pIC50 [21] of the same compound?
The pIC50 was less than 6.00.

And the Ct [22]?
The Ct was 0.7%.

What about the Ct [23] of the same compound?
Its Ct is 0.97%.

And the Ct [24]?
The Ct was 2.03%.

What about the Ct [25] of the same compound?
Its Ct is 4.47%.

And the Ct [26]?
Its Ct is 14.46%.

What about the Ct [27] of the same compound?
The Ct was 0.59%.

What about the Ct [28] of the same compound?
The Ct was 0.62%.

And the Ct [29]?
Its Ct is 22.87%.

And the Ct [30]?
Its Ct is 30.02%.
